{"data": "Results from different studies", "note": "Compare with care: the assays were run in different laboratories."}
{"Compound": "CCc1cc(-c2noc(-c3cc(OC)nc(C4CCCC4)c3)n2)cc(C)c1OC[C@@H](O)CO", "test system": "Wistar rat, plasma", "conditions": "oral, 0.3 mg/kg, 24 h, single dose", "concentration": "5 ng/mL"}
{"Compound": "Cc1ccc(-c2cc(C(F)(F)F)nn2-c2ccc(S(N)(=O)=O)cc2)cc1", "test system": "male Sprague-Dawley rat, plasma", "conditions": "oral, 20 mg/kg, 8 h", "concentration": "910 nM"}
{"Compound": "Cc1noc(C)c1Cn1cc(N2C(=O)CN(Cc3cccc(O)c3)C2=O)cn1", "test system": "male Sprague-Dawley rat, plasma", "conditions": "oral, 10 mg/kg, 1 h", "concentration": "8.29 ng/mL"}
{"Compound": "CCCOc1ccc(OC)c(F)c1C(=O)c1ccc(C(=O)N[C@@H]2CNC[C@H]2NC(=O)c2ccc3[nH]ncc3c2)cc1", "test system": "rat, plasma", "conditions": "intravenous, 559 µg, 10 min, single dose", "concentration": "470 ng/mL"}
{"Compound": "COc1cccc(-c2n[nH]c(SCc3ccccn3)n2)c1OC", "test system": "male Sprague-Dawley rat, plasma", "conditions": "oral, 10 mg/kg, 1 h, single dose", "concentration": "10400 ng/mL"}
{"Compound": "CN(C(=O)n1cnc(-c2ccc[n+]([O-])c2)c1)C1CCCCC1", "test system": "Wistar rat, plasma", "conditions": "oral, 10 mg/kg, 8 h", "concentration": "278 ng/mL"}
{"Compound": "Cc1noc(C)c1Cn1cc(N2C(=O)N(Cc3cccc(O)c3)C(C)(C)C2=O)cn1", "test system": "male Sprague-Dawley rat, plasma", "conditions": "oral, 100 mg/kg, 8 h, single dose", "concentration": "5.2 ng/mL"}
{"Compound": "COc1ccc2c(=O)n(C)c(-c3ccccc3)nc2c1", "test system": "male Sprague-Dawley rat, lung", "conditions": "oral, 30 mg/kg, 30 min", "concentration": "2.5 ng/mL"}
{"Compound": "CCOC(=O)[C@@]12C[C@@H]1[C@@H](n1ccc3c(NC)nc(C#Cc4ccc(Cl)s4)nc31)[C@H](O)[C@@H]2O", "test system": "male Sprague-Dawley rat, plasma", "conditions": "oral, 3 mg/kg, 30 min", "concentration": "48.4 ng/mL"}
{"Compound": "COc1nc(-c2cc(C)c(N[C@@H](C)c3cc(F)cc(F)c3)nn2)ccc1-n1cnc(C)c1", "test system": "male Sprague-Dawley rat, CSF", "conditions": "oral, 5 mg/kg, 4 h, multiple doses, once daily", "concentration": "15.3 ng/mL"}
